Cneo AK release: Cryptococcus neoformans cell lysis inducers, primary screen, AK release luminescence, single concentration | AID 651654, 2012 | hit rate 0.2% among 360,000 | C. neoformans lysis, adenylate kinase release luminescence, 4 h; normalised: neutral wells 0, clomiphene wells 100 | lysis activity, % at 15 µM;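 active means mean lysis activity across replicates of at least 80%, whatever share of replicates individually reach that level; inactive means mean lysis activity below 80%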
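Signal: Adenylate kinase release luminescence | Assay system: Log-phase Cryptococcus neoformans yeast cells | Input: Cells at 5 × 10^6 per mL | Buffer or medium: Fresh YPD growth medium | Compound: Single dose | Schedule: Static 4 h at 37 °C with compound, 1 h detection | Controls: Clomiphene | Read-out: Luminescence rise reflecting yeast cell lysis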
PglD DTNB: C. jejuni PglD acetyltransferase inhibitors, primary screen, biochemical, DTNB colorimetric, single point; purified PglD enzyme, DTNB colorimetric CoA detection; inhibition, % at 12.5 µM; hit rate 0.098% among 360,000; AID 602405, 2012; in the data active means inhibition above about 16%, passing the limit was not always enough
RAD54 inh: inhibitors of human RAD54 branch migration, primary screen, biochemical, fluorescence, single point; RAD54 Holliday junction branch migration, FAM/BHQ fluorescence; DNA repair and recombination protein RAD54-like (Homo sapiens), Q92698; inhibition, % at 10.4 µM; AID 602329, 2012; hit rate 0.14% among 360,000;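 active means mean normalized replicate activity at least 40 and at least half of replicates scoring 40 or more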;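 further: 0% = median of neutral control wells and 100% = median of positive control wells; inhibitors cause a drop in the FAM fluorescence signal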
Target sequence (Q92698 whole entry, looked up): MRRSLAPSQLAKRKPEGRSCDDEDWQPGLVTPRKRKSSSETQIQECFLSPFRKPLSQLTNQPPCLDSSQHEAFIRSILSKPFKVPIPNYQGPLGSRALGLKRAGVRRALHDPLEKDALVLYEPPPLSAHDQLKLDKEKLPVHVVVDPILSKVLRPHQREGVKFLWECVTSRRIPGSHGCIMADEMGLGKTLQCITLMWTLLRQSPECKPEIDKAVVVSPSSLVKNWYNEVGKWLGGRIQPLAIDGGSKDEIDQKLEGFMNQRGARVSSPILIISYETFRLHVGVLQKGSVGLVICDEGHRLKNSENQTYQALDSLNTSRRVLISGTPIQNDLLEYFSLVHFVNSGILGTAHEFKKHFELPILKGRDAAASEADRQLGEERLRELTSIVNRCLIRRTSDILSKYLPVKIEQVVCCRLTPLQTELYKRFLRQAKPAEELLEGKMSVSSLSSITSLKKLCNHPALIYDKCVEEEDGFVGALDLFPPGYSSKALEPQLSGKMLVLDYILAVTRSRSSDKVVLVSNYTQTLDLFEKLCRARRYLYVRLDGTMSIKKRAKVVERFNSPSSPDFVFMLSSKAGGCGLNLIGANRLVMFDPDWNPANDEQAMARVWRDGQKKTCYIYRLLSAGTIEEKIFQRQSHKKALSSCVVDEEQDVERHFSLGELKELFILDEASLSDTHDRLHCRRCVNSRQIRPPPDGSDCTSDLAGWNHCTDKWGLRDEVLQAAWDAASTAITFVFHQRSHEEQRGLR
Ecoli rRNA inh: reduced GFP signal of wild-type E. coli, primary screen, bacterial rRNA inhibitor project, GFP/RFP fluorescence, OD600, single point. hit rate 1.6% among 350,000. E. coli WT GFP vs humanized-ribosome RFP mutants, 24 h; active compounds read low; DMSO median 0, no signal -100. GFP signal change (wild-type ribosome), % (concentration not given with the values);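 active means significant combined selectivity score with lowered wild-type GFP, culture density cut under 30%, mutant RFP and density less affected; inactive means any of these conditions unmet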
RAD52 inh: RAD52 DNA annealing inhibitors, primary screen, biochemical, FRET, single point, set 2. DNA repair protein RAD52 homolog (Homo sapiens), P43351. recombinant RAD52 DNA annealing, FRET fluorescence. inhibition, % at 18.7 µM. hit rate 0.46% among 360,000. AID 651710, 2012;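 active means every replicate showing at least 50% inhibition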
* marks the source's active call; other numbers are inactive results. Only some compounds are listed: those with a hit (about 1.9% of all), similar ones and a draw of the others.

How did CCOc1ccccc1C1C2=C(COC2=O)Nc2cc3c(cc21)OCO3 (configuration not stated) do in these assays?
Ecoli rRNA inh: -24.4*; RAD52 inh: -4.4

What do the screens show for `C[C@@H]1CCCCO[C@H](CN(C)C(=O)CCCN(C)C)[C@@H](C)CN([C@H](C)CO)C(=O)c2cc(NC(=O)Cc3ccccc3)ccc2O1`?
Cneo AK release: 115.6*; PglD DTNB: 1.1; RAD54 inh: 3.6; Ecoli rRNA inh: 5.1; RAD52 inh: 13.6

How did COc1ccc(NC(=O)N2CCC(c3nc4ccccc4[nH]3)CC2)cc1 do in these assays?
Ecoli rRNA inh: -22.3*; RAD52 inh: 4.0

Results for Cc1[nH]n(-c2ccccc2)c(=O)c1C(c1cccc([N+](=O)[O-])c1O)c1c(C)[nH]n(-c2ccccc2)c1=O ?
Ecoli rRNA inh: -10.0; RAD52 inh: -13.0

What do the screens show for `C[C@@H]1CN([C@@H](C)CO)C(=O)c2cc(NC(=O)c3ccccc3)ccc2O[C@@H](C)CCCCO[C@H]1CN(C)S(=O)(=O)c1cn(C)cn1`?
Ecoli rRNA inh: -2.0; RAD52 inh: -12.6

What do the screens show for `O=C(Nc1ccccc1C(=O)N/N=C/c1ccc(O)cc1)c1ccccc1`?
Ecoli rRNA inh: -29.7*; RAD52 inh: -0.9

How did C[C@H]1CN([C@@H](C)CO)C(=O)c2cc(C#CC3CCCCC3)cnc2O[C@@H]1CN(C)S(=O)(=O)c1ccccc1 do in these assays?
Cneo AK release: -2.3; PglD DTNB: -2.6; RAD54 inh: -3.8; Ecoli rRNA inh: 0.2; RAD52 inh: -3.3

What do the screens show for `CC(=O)N1[C@H](CO)[C@H](c2ccc(-c3ccccc3)cc2)[C@@H]1CNC(=O)C1CC1`?
Cneo AK release: 104.7*; PglD DTNB: 0.0; RAD54 inh: -2.2; Ecoli rRNA inh: 1.5

Results for O=C(O)CCc1ccc(S(=O)(=O)Nc2ccc(OCc3ccccc3)cc2)cc1 ?
Cneo AK release: -2.7; PglD DTNB: 3.6; RAD54 inh: -8.9; Ecoli rRNA inh: -5.2; RAD52 inh: 3.9

What do the screens show for `O=C1NC[C@H](CCCCN2C[C@H](Cc3ccccc3)N(CC3CCCCC3)C(=O)C2=O)N(CCc2ccc(O)cc2)C1=O`?
Ecoli rRNA inh: -21.4*; RAD52 inh: -4.0

How did C[C@H]1CN([C@@H](C)CO)C(=O)c2cc(NC(=O)NC3CCCCC3)ccc2O[C@@H]1CN(C)CC1CCCCC1 do in these assays?
Cneo AK release: 19.7; PglD DTNB: 1.5; RAD54 inh: 5.3; Ecoli rRNA inh: 7.5; RAD52 inh: 9.4

Results for O=C(OCc1cn([C@H]2C[C@H](c3ccc(Cl)cc3)N(Cc3cccs3)C[C@@H]2O)nn1)c1ccccc1 ?
Cneo AK release: -0.7; PglD DTNB: -0.6; RAD54 inh: -8.6; Ecoli rRNA inh: -5.0*; RAD52 inh: -237.9

What do the screens show for `C[C@H]1CN([C@@H](C)CO)C(=O)c2cccc(NS(C)(=O)=O)c2O[C@@H]1CN(C)Cc1ccc(C(F)(F)F)cc1`?
Cneo AK release: 5.3; PglD DTNB: -2.6; RAD54 inh: -2.9; Ecoli rRNA inh: -1.9; RAD52 inh: 2.0

Results for CC(C)(C)OC(=O)N1O[C@H]2C=C[C@@H]1C2 ?
Ecoli rRNA inh: 5.0; RAD52 inh: -14.0

How did CCc1ccc(NS(=O)(=O)c2ccc3[nH]c(=O)[nH]c3c2)cc1 do in these assays?
Cneo AK release: -0.3; PglD DTNB: 3.4; RAD54 inh: 4.8; Ecoli rRNA inh: 1.6; RAD52 inh: -2.4

What do the screens show for `Nc1nc(-c2ccc(-c3ccccc3)cc2)cs1`?
Ecoli rRNA inh: -25.3*; RAD52 inh: -7.6

Results for C/C=C/c1ccc2c(c1)O[C@@H](CN(C)C(=O)C1CCC1)[C@H](C)CN([C@@H](C)CO)S2(=O)=O ?
Ecoli rRNA inh: 1.6

What do the screens show for `O=C(C[C@@H]1C[C@H]2c3cc(NC(=O)C4CCC4)ccc3O[C@H]2[C@H](CO)O1)NCc1cccnc1`?
Cneo AK release: 2.4; PglD DTNB: 7.0; RAD54 inh: -13.1; Ecoli rRNA inh: 0.5; RAD52 inh: 13.4

Screening data deposited in PubChem BioAssay by Broad Institute.
